Measured values of several laboratories.
PIK3CA I800L: Phosphatidylinositol 4,5-bisphosphate 3-kinase catalytic subunit alpha isoform (PIK3CA, Homo sapiens, UniProt P42336, I800L)
PIK3CA H1047Y: Phosphatidylinositol 4,5-bisphosphate 3-kinase catalytic subunit alpha isoform (PIK3CA, Homo sapiens, UniProt P42336, H1047Y)
PIK3CA H1047L: Phosphatidylinositol 4,5-bisphosphate 3-kinase catalytic subunit alpha isoform (PIK3CA, Homo sapiens, UniProt P42336, H1047L)
PIK3CA C420R: Phosphatidylinositol 4,5-bisphosphate 3-kinase catalytic subunit alpha isoform (PIK3CA, Homo sapiens, UniProt P42336, C420R)
PIK3CA: Phosphatidylinositol 4,5-bisphosphate 3-kinase catalytic subunit alpha isoform (PIK3CA, Homo sapiens, UniProt P42336)
PIK3CA E542K: Phosphatidylinositol 4,5-bisphosphate 3-kinase catalytic subunit alpha isoform (PIK3CA, Homo sapiens, UniProt P42336, E542K)
PIK3CA M1043I: Phosphatidylinositol 4,5-bisphosphate 3-kinase catalytic subunit alpha isoform (PIK3CA, Homo sapiens, UniProt P42336, M1043I)
PIK3CA E545K: Phosphatidylinositol 4,5-bisphosphate 3-kinase catalytic subunit alpha isoform (PIK3CA, Homo sapiens, UniProt P42336, E545K)
PIK3CA Q546K: Phosphatidylinositol 4,5-bisphosphate 3-kinase catalytic subunit alpha isoform (PIK3CA, Homo sapiens, UniProt P42336, Q546K)

Structure (SMILES)	target	observed	technique	concentration	remaining binding [%]
O=C(c1ccc(Nc2ncc(Cl)c(-c3cc4ccccc4s3)n2)cc1)N1CCC(N2CCCC2)CC1	PIK3CA I800L	binding	competition with immobilised ligand	1 µM	97
F[C@@H]1CCN(c2nccc(-c3cnn4ncccc34)n2)C1	PIK3CA I800L	binding		1 µM	100
Cc1cnc(Nc2ccc(C(=O)N3CCC(N4CCCC4)CC3)cc2)nc1-c1cc2ccccc2s1	PIK3CA H1047Y	binding	competition with immobilised ligand	1 µM	65
O=C(NCc1ncc(C(F)(F)F)cc1Cl)c1ccc2c(c1)C1(CCS(=O)(=O)CC1)[C@H](C1CC1)N2S(=O)(=O)c1ccc(F)cc1	PIK3CA H1047L	cell-free assay	competition with immobilised ligand	1 µM	77
CN(C)c1ncc(F)c(-c2cnn3ncccc23)n1	PIK3CA C420R	binding		1 µM	46
Cc1c(-c2ccccc2)oc2c(C(=O)OCCN3CCCCC3)cccc2c1=O	PIK3CA	cell-free assay	competition with immobilised ligand	0.1 µM	100
O=C(c1ccc(Nc2nccc(-c3cc4ccccc4s3)n2)cc1)N1CCC(N2CCCC2)CC1	PIK3CA I800L	binding	competition with immobilised ligand	1 µM	100
COc1ncc2cc3ccccc3nc2c1C#N	PIK3CA E542K	cell-free assay	competition with immobilised ligand	5 µM	100
C=CC(=O)N1CCC(C(=O)NCC(=O)N2CCN(c3nc(-c4cnc(N)nc4C(F)F)nc(N4CCOCC4)n3)CC2)CC1	Phosphatidylinositol 4,5-bisphosphate 3-kinase catalytic subunit alpha isoform (PIK3CA, Homo sapiens, UniProt P42336, E545A)	binding	competition with immobilised ligand	1 µM	0.5
O=C(NCCCN1CCOCC1)c1ccc(Nc2ncc(Cl)c(-c3ccc(Cl)s3)n2)cc1	PIK3CA M1043I	binding	competition with immobilised ligand	1 µM	100
O=C(NCC1CCOCC1)c1n[nH]cc1NC(=O)c1c(F)cccc1F	PIK3CA E545K	binding	competition with immobilised ligand	1 µM	75
CC1=C(C#N)C(c2ccc3c(c2)c(NC(=O)c2ccccc2C)nn3C)C(C#N)=C(C)N1	PIK3CA Q546K	cell-free assay	competition with immobilised ligand	1 µM	87
CN1CCN(c2ccc(Nc3nccc(-c4cccc([N+](=O)[O-])c4)n3)cc2C(F)(F)F)CC1	PIK3CA M1043I	binding		10 µM	35
O=C(c1ccc(Nc2ncc(Cl)c(-c3ccc(Cl)s3)n2)cc1)N1CCC(N2CCCC2)CC1	PIK3CA	binding	competition with immobilised ligand	1 µM	100
CN(CCCC(F)(F)F)c1nccc(-c2cnn3ncccc23)n1	PIK3CA H1047L	binding		1 µM	100
c1ccc(N2CCN(Cc3nc4ccccc4[nH]3)CC2)nc1	PIK3CA Q546K	cell-free assay	competition with immobilised ligand	1 µM	100
CN(C)c1nccc(-c2cnc3ncccn23)n1	PIK3CA E545K	binding		1 µM	82
O=C(Nc1c[nH]nc1C(=O)NC1CCNCC1)c1cc(F)cc(F)c1	PIK3CA	binding	competition with immobilised ligand	1 µM	100
CCN1CCN(Cc2ccc(C(=O)Nc3ccc(C)c(Oc4ccc5c(c4)CC(=O)N5)c3)cc2C(F)(F)F)CC1	PIK3CA C420R	binding	competition with immobilised ligand	1 µM	100

Structure (SMILES)	target	observed	technique	concentration	remaining binding [%]
CN1CCN(c2cnc3c(C4CCN(C(=O)c5ccc(OC(F)(F)F)cc5N)CC4)ncnc3c2)CC1	PIK3CA E542K	cell-free assay	competition with immobilised ligand	1 µM	100
COc1cnc(Nc2cccc(S(N)(=O)=O)c2)nc1N1CCN(c2ccccc2)C(=O)C1	PIK3CA I800L	binding	competition with immobilised ligand	1 µM	59
O=C(NCCCC1CCCCC1)c1ccc(CNC(=O)c2cnn(-c3ccccc3)c2C(F)(F)F)cc1	PIK3CA M1043I	cell-free assay	competition with immobilised ligand	0.1 µM	68
O=C(NCCCN1CCOCC1)c1ccc(Nc2nccc(-c3cc4ccccc4s3)n2)cc1	PIK3CA E545K	binding	competition with immobilised ligand	1 µM	40
CCCOc1ccc([C@H]2[C@H](C(=O)O)[C@@H](c3ccc4c(c3)OCO4)CN2CC(=O)Nc2c(CC)cccc2CC)cc1	PIK3CA I800L	cell-free assay	competition with immobilised ligand	1 µM	81
Nc1ncc2c(n1)-c1c([nH]c3ccc(C#CC4CC4)cc13)CCCC2	PIK3CA Q546K	binding	competition with immobilised ligand	1 µM	98
CCN(CC)Cc1cc(Nc2ccnc3cc(Cl)ccc23)ccc1O	PIK3CA	cell-free assay	competition with immobilised ligand	10 µM	93
C[C@H]1CCN(c2nccc(-c3cnn4ncccc34)n2)C1	PIK3CA H1047L	binding		1 µM	69
CN(c1ccnc(CNc2nc(Nc3ccc4c(c3)CC(=O)N4)ncc2C(F)(F)F)n1)S(C)(=O)=O	PIK3CA E545K	cell-free assay	competition with immobilised ligand	1 µM	100
N[C@@H]1CCN(c2nccc(-c3cnn4ncccc34)n2)C1	PIK3CA Q546K	binding		1 µM	100
CNC(=O)[C@@H]1CC[C@@H](n2c(-c3ccc4cnccc4c3)nc3ccc(C(=O)NCc4cccc(C(N)=O)c4)cc32)C1	PIK3CA I800L	binding	competition with immobilised ligand	1 µM	85
Cc1c(NC(=O)c2cc(C(N)=O)nc3cc(F)ccc23)c(C(F)(F)F)nn1Cc1ccc(C(C)(C)C)cc1	PIK3CA C420R	cell-free assay	competition with immobilised ligand	1 µM	100
CN(C)c1nccc(-c2cnn3ncccc23)n1	PIK3CA C420R	binding		1 µM	100
COc1cnc(Nc2cccc(S(N)(=O)=O)c2)nc1N1CCN(c2ccccc2)CC1	PIK3CA Q546K	binding	competition with immobilised ligand	1 µM	70
c1cncc(-c2cccc(Nc3nccc(NC4CCCCC4)n3)c2)c1	PIK3CA H1047Y	binding	competition with immobilised ligand	10 µM	89
C[C@@H](c1ccc(-n2cnc3c(N)ncnc32)cc1)N1CCc2nn(C)c(Cc3ccccc3)c2C1=O	PIK3CA I800L	binding	competition with immobilised ligand	0.1 µM	71
CN1CCN(c2ccc(Nc3nccc(-c4ccccc4)n3)cc2C(F)(F)F)CC1	PIK3CA I800L	binding		10 µM	56
CN(c1nccc(-c2cnn3ncccc23)n1)C1CC1	PIK3CA H1047L	binding		1 µM	100
